Eleven molecules from ChEMBL document CHEMBL1151869, “Discovery of novel 3,6-disubstituted 2-pyridinecarboxamide derivatives as GK activators” (Bioorg Med Chem Lett, 2009) can be followed below.

One data set has as its target T1, Hexokinase-4 (Homo sapiens, UniProt P35557).
T1 sequence (P35557 whole entry): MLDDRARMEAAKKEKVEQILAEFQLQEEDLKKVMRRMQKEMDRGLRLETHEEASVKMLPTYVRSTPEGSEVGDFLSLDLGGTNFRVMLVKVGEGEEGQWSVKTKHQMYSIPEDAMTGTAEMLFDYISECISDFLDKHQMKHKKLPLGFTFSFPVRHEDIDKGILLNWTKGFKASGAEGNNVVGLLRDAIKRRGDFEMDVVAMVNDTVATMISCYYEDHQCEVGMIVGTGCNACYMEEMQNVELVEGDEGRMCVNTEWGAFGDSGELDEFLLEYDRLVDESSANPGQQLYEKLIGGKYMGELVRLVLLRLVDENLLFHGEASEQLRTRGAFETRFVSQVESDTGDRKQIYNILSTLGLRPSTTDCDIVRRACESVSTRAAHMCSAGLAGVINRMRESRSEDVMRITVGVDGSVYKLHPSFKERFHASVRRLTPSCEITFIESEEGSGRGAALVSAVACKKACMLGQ
Briefly: Activation of glucokinase.

Data set [1] is described as follows: Hepatic availability in rat hepatocytes. The format is ADME, cell-based, Hepatocyte.
The nature of data set [2]: AUC (0 to infinity) in rat at 3 mg/kg, po. The format is ADME, organism-based. More on the design: dose 3 mg/kg, route oral, time infinity. The conditions noted are these: plasma.
Data set [3] relates to Rattus norvegicus. Nature of the data set: Reduction in plasma glucose level in overnight fasted Wistar rat at 30 mg/kg, po treated after 30 mins of glucose challenge measured after 1 to 3 hrs by oral glucose tolerance test. Format: functional, organism-based. More on the design: dose 30 mg/kg. The method in brief:
(§1)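 Nine-week-old male Wistar rats, fasted overnight, given oral dose (30 mpk) or vehicle (0.5% methylcellulose), then an oral glucose challenge (2 g/kg) 30 min later. Blood glucose read just before the challenge and at 30, 60, 90, 120, 150 and 210 min after; AUC taken from the glucose time course.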

Data set [4] can be described thus: Oral bioavailability in rat at 3 mg/kg, po. The format is ADME, organism-based. The following applies: in vivo.
For data set [5], the system named is Rattus norvegicus. Briefly: Reduction in glucose AUC in overnight fasted Wistar rat at 30 mg/kg, po treated after 30 mins of glucose challenge measured after 3.5 hrs by oral glucose tolerance test. The format is functional, organism-based. The arrangement: dose 30 mg/kg. The gist of the method:
as §1

Data set [6] can be described thus: Plasma clearance in rat at 1 mg/kg, iv. The format is ADME, organism-based. The arrangement: dose 1 mg/kg, route intravenous.
Data set [7] can be described thus: AUC (0 to infinity) in rat at 1 mg/kg, iv. The format is ADME, organism-based. More on the design: dose 1 mg/kg, route intravenous, time infinity. The conditions noted are these: plasma.
The nature of data set [8]: Volume of distribution at steady state in rat at 1 mg/kg, iv. The following applies: in vivo, read-out: Vdss. More on the design: dose 1 mg/kg, route intravenous. The format is ADME, organism-based.
Data set [9] in a line: Half life in rat at 1 mg/kg, iv. The format is ADME, organism-based. The arrangement: dose 1 mg/kg, route intravenous. The conditions noted are these: in vivo.

Active and inactive are the calls of the source. No cut-off for these calls is given here.

`O=C(Nc1nccs1)c1nc(Sc2nnc[nH]2)ccc1Sc1ccccc1F` gave a concentration for a half-maximal effect (EC50) at Hexokinase-4 of 57 nM. In data set [1], the Fh was 71%.

Regarding `Cn1cnnc1Sc1ccc(Sc2ccc(F)cc2)c(C(=O)Nc2nccs2)n1`, the EC50 at Hexokinase-4 came to 120 nM.

Regarding `COc1cccc(Sc2ccc(Sc3nnc[nH]3)nc2C(=O)Nc2nccs2)c1`, it took 160 nM to reach a half-maximal effect on Hexokinase-4 (EC50).

As to `O=C(Nc1nccs1)c1nc(Sc2nnc[nH]2)ccc1Sc1ccccc1`, a half-maximal response at Hexokinase-4 (EC50) required 38 nM. Moreover, in data set [1], the Fh was 77%.

At Hexokinase-4, `O=C(Nc1nccs1)c1nc(Sc2nnc[nH]2)ccc1Sc1cccc(F)c1` had an EC50 of 40 nM. Further, the Fh in [1] is 89%.

In the case of `Cc1csc(NC(=O)c2cc(Sc3nncn3C)ccc2Sc2ccc(F)cc2)n1`, on Hexokinase-4, the concentration giving a half-maximal response (EC50) is 970 nM.

On Hexokinase-4, `Cc1csc(NC(=O)c2nc(Sc3nncn3C)ccc2Sc2ccc(F)cc2)n1` returned a 50% effective concentration (EC50) of 250 nM.

The molecule `COc1ccc(Sc2ccc(Sc3nnc[nH]3)nc2C(=O)Nc2nccs2)cc1` had an EC50 at Hexokinase-4 of 120 nM. The Fh in data set [1] is 35%.

At Hexokinase-4, `O=C(Nc1nccs1)c1nc(Sc2nnc[nH]2)ccc1Sc1ccc(C(F)(F)F)cc1` returned an EC50 of 160 nM.

As to `Cc1cccc(Sc2ccc(Sc3nnc[nH]3)nc2C(=O)Nc2nccs2)c1`, on Hexokinase-4, a half-maximal effect (EC50) was put at 100 nM. This molecule displayed a Fh in [1] of 69%.

In the case of `O=C(Nc1nccs1)c1nc(Sc2nnc[nH]2)ccc1Sc1ccc(F)cc1`, the figures for the AUC(0-inf) in data set [2] and in data set [7] were 3.3 µM·h and 4.9 µM·h, respectively. The result with Rattus norvegicus [3] and in the data set on Rattus norvegicus [5] was Active. Further, the bioavailability in data set [4] came to 23%. Moreover, the clearance in data set [6] was 8.8 mL/min/kg. The molecule further yielded a Fh in data set [1] of 100%. The Vd in data set [8] stood at 0.5 L/kg. Moreover, in [9], the half-life was 4 h.
